Experimental data from ChEMBL document CHEMBL2380298, “Synthesis and antimicrobial activity of novel amphiphilic aromatic amino alcohols” (2013).

Experiments:
Type in all cases: functional
[1] = tested on: Staphylococcus epidermidis; test: Antimicrobial activity against Staphylococcus epidermidis ATCC 12228 by broth dilution method
[2] = tested on: Staphylococcus aureus; test: Antimicrobial activity against Staphylococcus aureus ATCC 29213 by broth dilution method; conditions: Staphylococcus aureus, ATCC 29213
[3] = tested on: Staphylococcus aureus; test: Bactericidal activity against methicillin-resistant Staphylococcus aureus clinical isolate 264 after 24 hrs; conditions: isolate 264, 24 h
Outline: (§1)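 Bactericidal concentration: 0.1 ml from wells at the MIC dilution and the dilutions on either side was streaked onto tryptic soy agar and incubated 24 h. It was taken as the lowest drug concentration giving no growth (100% killing).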

[4] = tested on: Staphylococcus aureus; test: Bactericidal activity against methicillin-resistant Staphylococcus aureus clinical isolate 260 after 24 hrs; conditions: isolate 260, 24 h; outline: as §1
[5] = tested on: Staphylococcus aureus; test: Bactericidal activity against methicillin-resistant Staphylococcus aureus clinical isolate 259 after 24 hrs; conditions: isolate 259, 24 h; outline: as §1
[6] = tested on: Staphylococcus aureus; test: Bactericidal activity against methicillin-resistant Staphylococcus aureus clinical isolate 257 after 24 hrs; conditions: isolate 257, 24 h; outline: as §1
[7] = tested on: Staphylococcus aureus; test: Bactericidal activity against methicillin-resistant Staphylococcus aureus clinical isolate 255 after 24 hrs; conditions: isolate 255, 24 h; outline: as §1
[8] = tested on: Staphylococcus aureus; test: Bactericidal activity against methicillin-resistant Staphylococcus aureus clinical isolate 238 after 24 hrs; conditions: isolate 238, 24 h; outline: as §1
[9] = tested on: Staphylococcus aureus; test: Bactericidal activity against methicillin-resistant Staphylococcus aureus clinical isolate 237 after 24 hrs; conditions: isolate 237, 24 h; outline: as §1
[10] = tested on: Staphylococcus aureus; test: Bactericidal activity against methicillin-resistant Staphylococcus aureus clinical isolate 236 after 24 hrs; conditions: isolate 236, 24 h; outline: as §1
[11] = tested on: Staphylococcus aureus; test: Bactericidal activity against methicillin-resistant Staphylococcus aureus clinical isolate 235 after 24 hrs; conditions: isolate 235, 24 h; outline: as §1
[12] = tested on: Staphylococcus aureus; test: Bactericidal activity against methicillin-resistant Staphylococcus aureus clinical isolate 232 after 24 hrs; conditions: isolate 232, 24 h; outline: as §1
[13] = tested on: Staphylococcus aureus; test: Bactericidal activity against methicillin-resistant Staphylococcus aureus clinical isolate 231 after 24 hrs; conditions: isolate 231, 24 h; outline: as §1
[14] = tested on: Staphylococcus aureus; test: Bactericidal activity against methicillin-resistant Staphylococcus aureus clinical isolate 227 after 24 hrs; conditions: isolate 227, 24 h; outline: as §1
[15] = tested on: Staphylococcus aureus; test: Bactericidal activity against methicillin-resistant Staphylococcus aureus clinical isolate 225 after 24 hrs; conditions: isolate 225, 24 h; outline: as §1
[16] = tested on: Staphylococcus aureus; test: Bactericidal activity against methicillin-resistant Staphylococcus aureus clinical isolate 215 after 24 hrs; conditions: isolate 215, 24 h; outline: as §1
[17] = tested on: Staphylococcus aureus; test: Bactericidal activity against methicillin-resistant Staphylococcus aureus clinical isolate 212 after 24 hrs; conditions: isolate 212, 24 h; outline: as §1
[18] = tested on: Staphylococcus aureus; test: Bactericidal activity against methicillin-resistant Staphylococcus aureus clinical isolate 207 after 24 hrs; conditions: isolate 207, 24 h; outline: as §1
[19] = tested on: Staphylococcus aureus; test: Bactericidal activity against methicillin-resistant Staphylococcus aureus clinical isolate 195 after 24 hrs; conditions: isolate 195, 24 h; outline: as §1
[20] = tested on: Staphylococcus aureus; test: Bactericidal activity against methicillin-resistant Staphylococcus aureus clinical isolate 178 after 24 hrs; conditions: isolate 178, 24 h; outline: as §1
[21] = tested on: Staphylococcus aureus; test: Bactericidal activity against methicillin-resistant Staphylococcus aureus clinical isolate 176 after 24 hrs; conditions: isolate 176, 24 h; outline: as §1
[22] = tested on: Escherichia coli; test: Bactericidal activity against Escherichia coli ATCC 11229 after 24 hrs; conditions: ATCC 11229, 24 h
Outline: (§2)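 MBC: after MIC determination, 0.1 ml from the MIC well and from two dilutions either side streaked on tryptic soy agar, incubated 24 h; MBC taken as lowest concentration giving no growth (100% kill).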

[23] = tested on: Staphylococcus epidermidis; test: Bactericidal activity against Staphylococcus epidermidis ATCC 12228 after 24 hrs; conditions: ATCC 12228, 24 h; outline: as §2
[24] = tested on: Staphylococcus aureus; test: Bactericidal activity against Staphylococcus aureus ATCC 29213 after 24 hrs; conditions: ATCC 29213, 24 h; outline: as §1
[25] = tested on: Candida parapsilosis; test: Antimicrobial activity against Candida parapsilosis ATCC 90030 by broth dilution method; conditions: Lodderomyces parapsilosis
[26] = tested on: Nakaseomyces glabratus; test: Antimicrobial activity against Candida glabrata ATCC 18804 by broth dilution method
[27] = tested on: Candida albicans; test: Antimicrobial activity against Candida albicans ATCC 22019 by broth dilution method
[28] = tested on: Candida tropicalis; test: Antimicrobial activity against Candida tropicalis ATCC 750 by broth dilution method
[29] = tested on: Staphylococcus aureus; test: Antimicrobial activity against methicillin-resistant Staphylococcus aureus clinical isolate by broth dilution method
[30] = tested on: Staphylococcus aureus; test: Antimicrobial activity against methicillin-resistant Staphylococcus aureus clinical isolate 264 by broth dilution method
[31] = tested on: Staphylococcus aureus; test: Antimicrobial activity against methicillin-resistant Staphylococcus aureus clinical isolate 260 by broth dilution method
[32] = tested on: Staphylococcus aureus; test: Antimicrobial activity against methicillin-resistant Staphylococcus aureus clinical isolate 257 by broth dilution method
[33] = tested on: Staphylococcus aureus; test: Antimicrobial activity against methicillin-resistant Staphylococcus aureus clinical isolate 259 by broth dilution method
[34] = tested on: Staphylococcus aureus; test: Antimicrobial activity against methicillin-resistant Staphylococcus aureus clinical isolate 238 by broth dilution method
[35] = tested on: Staphylococcus aureus; test: Antimicrobial activity against methicillin-resistant Staphylococcus aureus clinical isolate 255 by broth dilution method
[36] = tested on: Staphylococcus aureus; test: Antimicrobial activity against methicillin-resistant Staphylococcus aureus clinical isolate 237 by broth dilution method
[37] = tested on: Staphylococcus aureus; test: Antimicrobial activity against methicillin-resistant Staphylococcus aureus clinical isolate 236 by broth dilution method
[38] = tested on: Staphylococcus aureus; test: Antimicrobial activity against methicillin-resistant Staphylococcus aureus clinical isolate 235 by broth dilution method
[39] = tested on: Staphylococcus aureus; test: Antimicrobial activity against methicillin-resistant Staphylococcus aureus clinical isolate 232 by broth dilution method
[40] = tested on: Staphylococcus aureus; test: Antimicrobial activity against methicillin-resistant Staphylococcus aureus clinical isolate 227 by broth dilution method
[41] = tested on: Staphylococcus aureus; test: Antimicrobial activity against methicillin-resistant Staphylococcus aureus clinical isolate 231 by broth dilution method
[42] = tested on: Staphylococcus aureus; test: Antimicrobial activity against methicillin-resistant Staphylococcus aureus clinical isolate 225 by broth dilution method
[43] = tested on: Staphylococcus aureus; test: Antimicrobial activity against methicillin-resistant Staphylococcus aureus clinical isolate 215 by broth dilution method
[44] = tested on: Staphylococcus aureus; test: Antimicrobial activity against methicillin-resistant Staphylococcus aureus clinical isolate 218 by broth dilution method
[45] = tested on: Staphylococcus aureus; test: Antimicrobial activity against methicillin-resistant Staphylococcus aureus clinical isolate 212 by broth dilution method
[46] = tested on: Staphylococcus aureus; test: Antimicrobial activity against methicillin-resistant Staphylococcus aureus clinical isolate 207 by broth dilution method
[47] = tested on: Staphylococcus aureus; test: Antimicrobial activity against methicillin-resistant Staphylococcus aureus clinical isolate 205 by broth dilution method
[48] = tested on: Staphylococcus aureus; test: Antimicrobial activity against methicillin-resistant Staphylococcus aureus clinical isolate 195 by broth dilution method
[49] = tested on: Staphylococcus aureus; test: Antimicrobial activity against methicillin-resistant Staphylococcus aureus clinical isolate 178 by broth dilution method
[50] = tested on: Staphylococcus aureus; test: Antimicrobial activity against methicillin-resistant Staphylococcus aureus clinical isolate 176 by broth dilution method
[51] = tested on: Pseudomonas aeruginosa; test: Antimicrobial activity against Pseudomonas aeruginosa ATCC 27853 by broth dilution method
[52] = tested on: Escherichia coli; test: Antimicrobial activity against Escherichia coli ATCC 11229 by broth dilution method

With `CCCCCCCCCOc1ccc(CNC(CO)(CO)CO)cc1.Cl` as the compound, how does the “-logMIC” value [1] read?
The value was 4.68.

And the MIC ([1]; Staphylococcus epidermidis, ATCC 12228)?
The MIC was 8 µg/mL.

What about the MIC [2] of the same compound?
Its MIC is 8 µg/mL.

What about the MBC [3] of the same compound?
The MBC was 32 µg/mL.

What about the MBC [4] of the same compound?
Its MBC is 32 µg/mL.

And the MBC [5]?
Its MBC is 32 µg/mL.

And the MBC [6]?
Its MBC is 64 µg/mL.

What about the MBC [7] of the same compound?
The MBC was 32 µg/mL.

And the MBC [8]?
The MBC was 32 µg/mL.

And the MBC [9]?
The MBC was 32 µg/mL.

And the MBC [10]?
The MBC was 16 µg/mL.

And the MBC [11]?
The MBC was 32 µg/mL.

What about the MBC [12] of the same compound?
The MBC was 32 µg/mL.

What about the MBC [13] of the same compound?
The MBC was 32 µg/mL.

What about the MBC [14] of the same compound?
Its MBC is 64 µg/mL.

And the MBC [15]?
Its MBC is 16 µg/mL.

And the MBC [16]?
The MBC was 32 µg/mL.

What about the MBC [17] of the same compound?
Its MBC is 64 µg/mL.

What about the MBC [18] of the same compound?
The MBC was 64 µg/mL.

What about the MBC [19] of the same compound?
Its MBC is 32 µg/mL.

And the MBC [20]?
Its MBC is 32 µg/mL.

What about the MBC [21] of the same compound?
The MBC was 32 µg/mL.

What about the MBC [22] of the same compound?
Its MBC is 32 µg/mL.

What about the MBC [23] of the same compound?
The MBC was 16 µg/mL.

What about the MBC [24] of the same compound?
Its MBC is 16 µg/mL.

What about the MIC [25] of the same compound?
Its MIC is 32 µg/mL.

And the MIC [26]?
Its MIC is 4 µg/mL.

What about the MIC [27] of the same compound?
Its MIC is 4 µg/mL.

What about the MIC [28] of the same compound?
Its MIC is 64 µg/mL.

And the “-logMIC” value [29]?
Its value is 4.529.

What about the MIC50 ([29]; Staphylococcus aureus) of the same compound?
The MIC50 was 8 µg/mL.

What about the MIC90 ([29]; Staphylococcus aureus) of the same compound?
Its MIC90 is 16 µg/mL.

What about the MIC [30] of the same compound?
Its MIC is 8 µg/mL.

What about the MIC [31] of the same compound?
The MIC was 16 µg/mL.

What about the MIC [32] of the same compound?
The MIC was 8 µg/mL.

What about the MIC [33] of the same compound?
Its MIC is 8 µg/mL.

What about the MIC [34] of the same compound?
Its MIC is 32 µg/mL.

What about the MIC [35] of the same compound?
Its MIC is 16 µg/mL.

What about the MIC [36] of the same compound?
Its MIC is 16 µg/mL.

And the MIC [37]?
Its MIC is 8 µg/mL.

And the MIC [38]?
The MIC was 8 µg/mL.

What about the MIC [39] of the same compound?
The MIC was 16 µg/mL.

And the MIC [40]?
The MIC was 16 µg/mL.

And the MIC [41]?
The MIC was 8 µg/mL.

What about the MIC [42] of the same compound?
The MIC was 8 µg/mL.

And the MIC [43]?
The MIC was 16 µg/mL.

And the MIC [44]?
Its MIC is 8 µg/mL.

And the MIC [45]?
The MIC was 32 µg/mL.

And the MIC [46]?
Its MIC is 16 µg/mL.

What about the MIC [47] of the same compound?
The MIC was 8 µg/mL.

And the MIC [48]?
The MIC was 8 µg/mL.

What about the MIC [49] of the same compound?
Its MIC is 16 µg/mL.

And the MIC [50]?
The MIC was 8 µg/mL.

And the MIC [51]?
Its MIC is greater than 256 µg/mL.

What about the “-logMIC” value [52] of the same compound?
Its value is 4.38.

And the MIC ([52]; Escherichia coli, ATCC 11229)?
Its MIC is 16 µg/mL.
